ChEMBL document CHEMBL1157562, “Piperazinyl glutamate pyridines as potent orally bioavailable P2Y12 antagonists for inhibition of platelet aggregation” (J Med Chem, 2010)

Legend:
P2Y purinoceptor 12 = P2Y purinoceptor 12 (Homo sapiens, UniProt Q9H244); assay: Displacement of [33P]ADP from human recombinant P2Y12 receptor expressed in CHO cells; type: cell-based
How it was run: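 Washed membranes from CHO cells expressing synthetic human P2Y12, incubated 1 h at room temperature with 0.2 nM 33P-MeSADP in 50 mM Tris/100 mM NaCl/1 mM EDTA. Compound was tested as a 7-point 3-fold series in triplicate. Nonspecific binding was defined with 300 nM 2-MeSADP, followed by filtration.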

[1] = Antiplatelet aggregation activity against adenosine diphosphate-induced human platelet rich plasma assessed as inhibition of platelet aggregation by turbidimetric method; type: functional; conditions: Homo sapiens, Platelet, Plasma
How it was run: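 Human PRP, prepared by two-step centrifugation and adjusted to 330 000 platelets/μL with PPP. Compound was preincubated 5 min at 37 °C in 0.5% DMSO, then 20 μM ADP was added. OD626 was read kinetically for 15 min at 37 °C with mixing between reads.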

Platelet = assay: Relative potency, ratio of IC50 for drug to IC50 for AZD-6140 for platelet aggregation in human platelet rich plasma; type: functional

Sequence of P2Y purinoceptor 12 (Q9H244 whole entry): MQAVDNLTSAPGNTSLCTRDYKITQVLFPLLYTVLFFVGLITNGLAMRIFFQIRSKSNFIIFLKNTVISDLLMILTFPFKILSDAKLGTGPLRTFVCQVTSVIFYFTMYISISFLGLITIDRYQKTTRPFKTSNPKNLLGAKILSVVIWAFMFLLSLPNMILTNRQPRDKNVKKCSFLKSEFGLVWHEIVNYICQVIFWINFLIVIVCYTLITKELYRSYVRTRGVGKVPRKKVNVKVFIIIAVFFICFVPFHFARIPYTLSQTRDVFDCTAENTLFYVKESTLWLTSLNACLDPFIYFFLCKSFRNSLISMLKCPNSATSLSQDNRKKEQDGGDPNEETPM

| Compound | Ki (P2Y purinoceptor 12) [nM] | IC50 [1] [nM] | Ratio IC50 (Platelet) |
| --- | --- | --- | --- |
| CCCCCOC(=O)N1CCN(C(=O)[C@H](CCC(=O)O)NC(=O)c2cc(C(=O)N(C)CC)cc(-c3ccccc3)n2)CC1 | 2.6 | 580 | 1.3 |
| CCCCCCOC(=O)N1CCN(C(=O)[C@H](CCC(=O)O)NC(=O)c2cc(OCCN)cc(-c3ccccc3)n2)CC1 | 8.4 | 4500 | 7.9 |
| CCCCCOC(=O)N1CCN(C(=O)[C@H](CCC(=O)O)NC(=O)c2cc(N3CCC(O)CC3)cc(-c3ccccc3)n2)CC1 |  | 2500 | 3.2 |
| CCCCOC(=O)N1CCN(C(=O)[C@H](CCC(=O)O)NC(=O)c2cc(OCC3CCN(C(C)C)CC3)cc(-c3ccccc3)n2)CC1 | 4.5 | 410 | 0.33 |
| CCOC(=O)N1CCN(C(=O)[C@H](CCC(=O)O)NC(=O)c2cc(NCCOC)cc(-c3ccccc3)n2)CC1 |  | 14000 | 13 |
| CCCCCOC(=O)N1CCN(C(=O)[C@H](CCC(=O)O)NC(=O)c2cc(OCC3CCN(C(=O)COC)CC3)cc(-c3ccccc3)n2)CC1 | 12 | 1300 | 1.3 |
| CCCCCOC(=O)N1CCN(C(=O)[C@H](CCC(=O)O)NC(=O)c2cc(C(N)=O)cc(-c3ccccc3)n2)CC1 | 7.5 | 8900 | 9 |
| CCCCOC(=O)N1CCN(C(=O)[C@H](CCC(=O)O)NC(=O)c2cc(OCC3CCOCC3)cc(-c3ccccc3)n2)CC1 | 11 | 2300 | 3.6 |
| CCCCCCOC(=O)N1CCN(C(=O)[C@H](CCC(=O)O)NC(=O)c2cc(N3CCC(N4CCCC4)CC3)cc(-c3ccccc3)n2)CC1 | 2.6 | 1200 | 2.3 |
| CCCCCOC(=O)N1CCN(C(=O)[C@H](CCC(=O)O)NC(=O)c2cc(CCCCN(C)C)cc(-c3ccccc3)n2)CC1 | 3.3 | 1000 | 1 |
| CCCCCCOC(=O)N1CCN(C(=O)[C@H](CCC(=O)O)NC(=O)c2cc(OCC3CCNCC3)cc(-c3ccccc3)n2)CC1 | 4.5 | 640 | 1.3 |
| CCCCCCOC(=O)N1CCN(C(=O)[C@H](CCC(=O)O)NC(=O)c2cc(OCCOC)cc(-c3ccccc3)n2)CC1 | 14 | 8300 | 7.1 |
| CCCCCCOC(=O)N1CCN(C(=O)[C@H](CCC(=O)O)NC(=O)c2cc(OCCO)cc(-c3ccccc3)n2)CC1 | 18 | 21000 | 13 |
| CCCCOC(=O)N1CCN(C(=O)[C@H](CCC(=O)O)NC(=O)c2cc(N3CCC(N4CCCC4)CC3)cc(-c3ccccc3)n2)CC1 | 64 | 560 | 1.7 |
| CCCCCOC(=O)N1CCN(C(=O)[C@H](CCC(=O)O)NC(=O)c2cc(NC(=O)N3CCN(C)CC3)cc(-c3ccccc3)n2)CC1 | 3.2 | 11000 | 7.2 |
| CCCCOC(=O)N1CCN(C(=O)[C@H](CCC(=O)O)NC(=O)c2cc(OC3CCN(C(=O)OCC)CC3)cc(-c3ccccc3)n2)CC1 | 20 | 3700 | 5.9 |
| CCCCOC(=O)N1CCN(C(=O)[C@H](CCC(=O)O)NC(=O)c2cc(OC3CCN(CCOC)CC3)cc(-c3ccccc3)n2)CC1 | 9.4 | 1200 | 1.1 |
| CCCCCOC(=O)N1CCN(C(=O)[C@H](CCC(=O)O)NC(=O)c2cc(NCCOC)cc(-c3ccccc3)n2)CC1 | 9.8 | 3200 | 4.9 |
| CCCCCOC(=O)N1CCN(C(=O)[C@H](CCC(=O)O)NC(=O)c2cc(N3CCC(CO)CC3)cc(-c3ccccc3)n2)CC1 | 2.4 | 1800 | 6.3 |
| CCCCOC(=O)N1CCN(C(=O)[C@H](CCC(=O)O)NC(=O)c2cc(OCCO)cc(-c3ccccc3)n2)CC1 | 20 | 7900 | 5.1 |
| CCCCCOC(=O)N1CCN(C(=O)[C@H](CCC(=O)O)NC(=O)c2cc(OC(=O)N(C)C)cc(-c3ccccc3)n2)CC1 | 5.5 | 2900 | 1.7 |
| CCCCOC(=O)N1CCN(C(=O)[C@H](CCC(=O)O)NC(=O)c2cc(OC3CCN(C(=O)C(F)(F)F)CC3)cc(-c3ccccc3)n2)CC1 | 12 | 2100 | 3.4 |

| Compound | Ki (P2Y purinoceptor 12) [nM] | IC50 [1] [nM] | Ratio IC50 (Platelet) |
| --- | --- | --- | --- |
| CCCCCOC(=O)N1CCN(C(=O)[C@H](CCC(=O)O)NC(=O)c2cc(NC(=O)OCC3CCNCC3)cc(-c3ccccc3)n2)CC1 | 1.7 | 5800 | 3.7 |
| CCCCOC(=O)N1CCN(C(=O)[C@H](CCC(=O)O)NC(=O)c2cc(OC3CCN(C(=O)COC)CC3)cc(-c3ccccc3)n2)CC1 | 2.4 | 520 | 0.78 |
| CCCCCOC(=O)N1CCN(C(=O)[C@H](CCC(=O)O)NC(=O)c2cc(OC3CCN(C(C)C)CC3)cc(-c3ccccc3)n2)CC1 | 7 | 480 | 0.68 |
| CCOC(=O)N1CCN(C(=O)[C@H](CCC(=O)O)NC(=O)c2cc(OC)cc(-c3ccccc3)n2)CC1 |  | 39000 | 55 |
| CCCCCOC(=O)N1CCN(C(=O)[C@H](CCC(=O)O)NC(=O)c2cc(OC3CCN(C(=O)C(F)(F)F)CC3)cc(-c3ccccc3)n2)CC1 | 19 | 4700 | 4.4 |
| CCCCOC(=O)N1CCN(C(=O)[C@H](CCC(=O)O)NC(=O)c2cc(OC3CCNCC3)cc(-c3ccccc3)n2)CC1 |  | 1100 | 0.99 |
| CCOC(=O)N1CCN(C(=O)[C@H](CCC(=O)O)NC(=O)c2cc(N3CCC(COC)CC3)cc(-c3ccccc3)n2)CC1 |  | 10000 | 9.7 |
| CCOC(=O)N1CCN(C(=O)[C@H](CCC(=O)O)NC(=O)c2cc(N3CCC(O)CC3)cc(-c3ccccc3)n2)CC1 |  | 9900 | 10 |
| CCCCCOC(=O)N1CCN(C(=O)[C@H](CCC(=O)O)NC(=O)c2cc(OCCCC)cc(-c3ccccc3)n2)CC1 |  | 28000 | 28 |
| CCOC(=O)N1CCN(C(=O)[C@H](CCC(=O)O)NC(=O)c2cc(OCC3CCNCC3)cc(-c3ccccc3)n2)CC1 |  | 4000 | 2.7 |
| CCOC(=O)N1CCN(C(=O)[C@H](CCC(=O)O)NC(=O)c2cc(OCCCO)cc(-c3ccccc3)n2)CC1 |  | 9000 | 12 |
| CCOC(=O)N1CCN(C(=O)[C@H](CCC(=O)O)NC(=O)c2cc(NC)cc(-c3ccccc3)n2)CC1 |  | 45000 | 36 |
| CCCCCCOC(=O)N1CCN(C(=O)[C@H](CCC(=O)O)NC(=O)c2cc(N3CCC(COC)CC3)cc(-c3ccccc3)n2)CC1 |  | 7600 | 8.9 |
| CCCCCCOC(=O)N1CCN(C(=O)[C@H](CCC(=O)O)NC(=O)c2cc(N3CCC(CN)CC3)cc(-c3ccccc3)n2)CC1 |  | 1600 | 1.7 |
| CCOC(=O)N1CCN(C(=O)[C@H](CCC(=O)O)NC(=O)c2cc(N3CCC(CN)CC3)cc(-c3ccccc3)n2)CC1 |  | 3300 | 3.4 |
| CCCCOC(=O)N1CCN(C(=O)[C@H](CCC(=O)O)NC(=O)c2cc(N3CCC(CN4CCCC4)CC3)cc(-c3ccccc3)n2)CC1 |  |  | 1 |
| CCCCCOC(=O)N1CCN(C(=O)[C@H](CCC(=O)O)NC(=O)c2cc(N3CCC(CN)CC3)cc(-c3ccccc3)n2)CC1 |  |  | 0.62 |
| CCCCOC(=O)N1CCN(C(=O)[C@H](CCC(=O)O)NC(=O)c2cc(N3CCC(CN(C)C)CC3)cc(-c3ccccc3)n2)CC1 |  |  | 1.3 |
| CCOC(=O)N1CCN(C(=O)[C@H](CCC(=O)O)NC(=O)c2cc(OCCN)cc(-c3ccccc3)n2)CC1 |  | 7500 | 11 |
| CCOC(=O)N1CCN(C(=O)[C@H](CCC(=O)O)NC(=O)c2cc(OC3CCNCC3)cc(-c3ccccc3)n2)CC1 |  | 1900 | 2.5 |
| CCOC(=O)N1CCN(C(=O)[C@H](CCC(=O)O)NC(=O)c2cc(OCCO)cc(-c3ccccc3)n2)CC1 |  | 7600 | 12 |
| CCOC(=O)N1CCN(C(=O)[C@H](CCC(=O)O)NC(=O)c2cc(N3CCC(N4CCCC4)CC3)cc(-c3ccccc3)n2)CC1 |  | 2000 | 6 |
